Molecules are shown by their SMILES.

The inhibition is the relative decrease from the control value, in per cent. As a reminder, the IC50 is the concentration that gives 50% inhibition. The term clearance denotes the volume of plasma or blood freed of the substance per unit of time. By bioavailability is commonly meant dose-corrected exposure relative to a reference, in per cent.

For series [1], the target named is T1, Cav1.2 (Homo sapiens, UniProt Q13936). Put plainly: Inhibition of Cav1.2 assessed as inhibition of calcium flux at 1 uM by cell based FLIPR assay. Summed up: (§1)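 Cav1.2 counterscreen using a related calcium-influx FLIPR assay, run as % inhibition at single concentrations or as a titration.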
T1 sequence (Q13936 whole entry): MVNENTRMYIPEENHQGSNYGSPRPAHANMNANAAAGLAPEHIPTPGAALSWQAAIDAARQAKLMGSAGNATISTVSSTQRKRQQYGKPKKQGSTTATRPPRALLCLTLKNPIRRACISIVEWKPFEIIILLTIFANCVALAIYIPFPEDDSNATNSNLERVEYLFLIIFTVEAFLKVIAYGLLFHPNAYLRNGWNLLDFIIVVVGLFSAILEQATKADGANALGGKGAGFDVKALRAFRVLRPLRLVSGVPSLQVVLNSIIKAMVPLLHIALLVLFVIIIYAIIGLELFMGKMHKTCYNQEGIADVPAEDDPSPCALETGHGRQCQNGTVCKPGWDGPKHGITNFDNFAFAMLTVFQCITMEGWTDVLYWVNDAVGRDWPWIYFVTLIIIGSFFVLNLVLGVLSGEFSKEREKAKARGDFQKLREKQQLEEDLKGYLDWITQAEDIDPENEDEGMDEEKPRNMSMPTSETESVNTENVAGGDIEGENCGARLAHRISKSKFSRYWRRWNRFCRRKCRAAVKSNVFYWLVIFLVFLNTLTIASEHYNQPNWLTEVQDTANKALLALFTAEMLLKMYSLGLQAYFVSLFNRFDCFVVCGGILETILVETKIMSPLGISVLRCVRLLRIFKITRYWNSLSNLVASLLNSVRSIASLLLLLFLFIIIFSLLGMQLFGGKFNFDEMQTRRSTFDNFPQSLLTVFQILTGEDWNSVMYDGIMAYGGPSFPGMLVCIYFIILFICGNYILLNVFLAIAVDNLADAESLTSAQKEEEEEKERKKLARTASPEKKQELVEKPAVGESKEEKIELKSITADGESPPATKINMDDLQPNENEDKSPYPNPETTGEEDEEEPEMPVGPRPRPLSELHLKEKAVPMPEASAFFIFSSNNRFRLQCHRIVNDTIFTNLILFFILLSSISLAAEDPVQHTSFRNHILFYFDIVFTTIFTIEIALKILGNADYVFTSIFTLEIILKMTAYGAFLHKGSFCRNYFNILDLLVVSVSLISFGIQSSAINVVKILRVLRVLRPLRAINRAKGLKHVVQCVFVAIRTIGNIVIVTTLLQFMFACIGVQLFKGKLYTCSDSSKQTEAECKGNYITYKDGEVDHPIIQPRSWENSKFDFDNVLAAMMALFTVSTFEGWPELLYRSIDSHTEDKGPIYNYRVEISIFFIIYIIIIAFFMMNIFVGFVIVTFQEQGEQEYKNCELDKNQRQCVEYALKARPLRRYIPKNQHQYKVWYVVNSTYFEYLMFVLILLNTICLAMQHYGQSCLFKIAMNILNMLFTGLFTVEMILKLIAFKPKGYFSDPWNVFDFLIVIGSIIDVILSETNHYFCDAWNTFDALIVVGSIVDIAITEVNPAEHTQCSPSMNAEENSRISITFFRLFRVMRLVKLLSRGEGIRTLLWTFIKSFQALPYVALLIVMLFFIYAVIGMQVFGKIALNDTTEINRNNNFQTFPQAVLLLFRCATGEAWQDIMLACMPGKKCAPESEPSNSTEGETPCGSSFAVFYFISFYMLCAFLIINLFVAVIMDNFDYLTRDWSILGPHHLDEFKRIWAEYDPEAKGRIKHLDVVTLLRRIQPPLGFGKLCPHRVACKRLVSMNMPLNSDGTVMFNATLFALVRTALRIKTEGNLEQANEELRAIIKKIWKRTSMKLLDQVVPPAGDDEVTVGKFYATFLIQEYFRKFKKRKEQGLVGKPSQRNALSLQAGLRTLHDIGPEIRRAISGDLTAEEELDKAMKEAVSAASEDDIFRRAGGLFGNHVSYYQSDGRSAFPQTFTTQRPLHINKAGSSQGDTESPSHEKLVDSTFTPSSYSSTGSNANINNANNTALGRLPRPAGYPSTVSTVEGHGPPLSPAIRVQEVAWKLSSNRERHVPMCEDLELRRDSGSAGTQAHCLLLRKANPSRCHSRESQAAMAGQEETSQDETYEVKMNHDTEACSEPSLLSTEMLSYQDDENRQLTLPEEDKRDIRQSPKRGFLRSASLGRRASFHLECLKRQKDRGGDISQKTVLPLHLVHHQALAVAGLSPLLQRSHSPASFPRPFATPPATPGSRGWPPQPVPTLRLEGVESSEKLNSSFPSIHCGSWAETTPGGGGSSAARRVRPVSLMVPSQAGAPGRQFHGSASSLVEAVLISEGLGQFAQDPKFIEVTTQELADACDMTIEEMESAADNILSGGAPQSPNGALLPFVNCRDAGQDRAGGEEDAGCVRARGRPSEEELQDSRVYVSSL
The target in series [2] is T2, Voltage-dependent N-type calcium channel subunit alpha-1B (Homo sapiens, UniProt Q00975). Put plainly: Inhibition of Cav2.2 expressed HEK293 cells assessed as inhibition of calcium flux at 1 uM by FLIPR assay. Format: cell-based. In a few lines:
(§2)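 Calcium influx was read with a calcium-sensitive dye on FLIPR Tetra in CBK cells expressing α1B-1, α2-δ and β3a with Kir2.3. Cells were preincubated with compound in 30 mM K+, then channels were opened by 1:1 addition of 140 mM K+ solution. Compounds were screened at 1 μM, then titrated over 10 points (0.001–30 μM) in quadruplicate, mean ± SD. Values are averages of n ≥ 3.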
(A change in cytosolic calcium serves as a functional read-out for many receptors and channels.)

The target of series [3] is T1, Cav1.2. The series can be described thus: Inhibition of Cav1.2 assessed as inhibition of calcium flux at 3 uM by cell based FLIPR assay. Summed up:
as §1

The target of series [4] is T2, Voltage-dependent N-type calcium channel subunit alpha-1B. Put plainly: Inhibition of Cav2.2 expressed HEK293 cells assessed as inhibition of calcium flux by FLIPR assay in presence of 30 mM of potassium. Format: cell-based. Summed up:
as §2

Series [5] addresses T3, hERG (Homo sapiens, UniProt Q12809). Put plainly: Displacement of [35S]-MK-0499 from human ERG at 1 uM. Particulars: probe [35S]-MK-0499. In a few lines:
(§3)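 hERG binding was measured as displacement of 35S-labeled MK-0499 at single test concentrations.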

Series [6] has as its target T3, hERG. Put plainly: Displacement of [35S]-MK-0499 from human ERG at 10 uM. The note with it: probe [35S]-MK-0499. In a few lines: as §3
A general note: In a radioligand displacement assay an active substance lowers the binding of a labelled ligand.

The subject of series [7] is Mus musculus. The series can be described thus: Antinociceptive activity in Cav2.2 deficient mouse SNL neuropathic pain model assessed as reversal of mechanical allodynia at 30 mg/kg, po after 2 hrs. Format: functional. Summed up: (§4)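 Cav2.2+/+ and Cav2.2−/− mice underwent spinal nerve ligation, then got a single 30 mg/kg oral dose. Mechanical allodynia was scored 2 h postdose.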

Series [8] has as its system Mus musculus. Put plainly: Antinociceptive activity in Cav2.2 expressing wild type mouse SNL neuropathic pain model assessed as reversal of mechanical allodynia at 30 mg/kg, po after 2 hrs. Format: functional. In a few lines: as §4
Series [9] has as its system Rattus norvegicus. The series can be described thus: Dose normalized AUC in po dosed rat. The class given is ADME, organism-based. The note with it: in vivo. Summed up: (§5)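 Rat pharmacokinetics from iv and po arms: 0.6 mg/kg iv with 1.8 mg/kg po, or 1 mg/kg iv with 3 mg/kg po. AUC was normalized to po dose (μM·h·kg/mg). Clearance (mL/min/kg) and half-life come from the iv arm, and F% is oral bioavailability.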

The target in series [10] is T2, Voltage-dependent N-type calcium channel subunit alpha-1B. Put plainly: Inhibition of Cav2.2 expressed HEK293 cells assessed as inhibition of calcium flux by FLIPR assay in presence of 4 mM of potassium. The class given is cell-based. Summed up:
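HEK-293-derived CBK cells coexpress α1B-1, α2-δ and β3a with Kir2.3. Compound was incubated in 4 mM K+ bath, holding about −90 mV. Ca2+ influx was read with a Ca-sensitive dye on FLIPR Tetra. Ten-point titrations ran 0.001–30 μM in quadruplicate, averaged ± SD to give IC50.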

Series [11] can be described thus: Plasma clearance in rat. The class given is ADME, organism-based. Summed up: as §5
The target of series [12] is Voltage-dependent L-type calcium channel subunit alpha-1C (Homo sapiens, UniProt Q13936). The series can be described thus: Inhibition of Cav1.2 assessed as inhibition of calcium flux by cell based FLIPR assay. In a few lines: as §1
Voltage-dependent L-type calcium channel subunit alpha-1C, sequence (Q13936 whole entry): as above
The nature of series [13]: Oral bioavailability in rat. The class given is ADME, organism-based. Particulars: in vivo. Summed up: as §5
Series [14] concerns Rattus norvegicus. The series can be described thus: Antinociceptive activity in rat assessed as reversal of complete Freund's adjuvant-induced pain at 30 mg/kg, po after 3 hrs. The class given is functional. In a few lines: (§6)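 In the rat CFA inflammatory pain model, compound was given orally at 30 mg/kg and allodynia was read at 1 and 3 h postdose. Average % reversal = (postdose − predose)/(preinjury − predose) for each rat, n = 6. Plasma exposure at 3 h was measured in satellite rats (n = 2).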

Series [15] deals with Rattus norvegicus. The series can be described thus: Antinociceptive activity in rat assessed as reversal of complete Freund's adjuvant-induced pain at 30 mg/kg, po after 1 hr. The class given is functional. In a few lines:
as §6

Series [16] is described as follows: Plasma concentration in rat SNL neuropathic pain model at 10 mg/kg, po after 3.5 hrs. Format: ADME, organism-based. Set-up: dose 10 mg/kg, route oral.
Series [17] has as its system Rattus norvegicus. The series can be described thus: Analgesic activity in rat SNL neuropathic pain model assessed as reversal of mechanical allodynia at 10 mg/kg, po after 1 hr. Format: functional.
In series [18] the test system is Rattus norvegicus. The series can be described thus: Analgesic activity in rat SNL neuropathic pain model assessed as reversal of mechanical allodynia at 10 mg/kg, po after 3 hrs. The class given is functional.
The subject of series [19] is Rattus norvegicus. Put plainly: Antinociceptive activity in rat assessed as reversal of complete Freund's adjuvant-induced pain at 10 mg/kg, po after 3 hrs. The class given is functional. Summed up: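 Rats had complete Freund's adjuvant-induced inflammatory pain and got oral dosing. Allodynia was read at 1 and 3 h postdose. Percent reversal per rat = (postdose − predose)/(preinjury − predose). Groups had at least six animals, reported as mean + SEM.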

T3 sequence (Q12809 whole entry): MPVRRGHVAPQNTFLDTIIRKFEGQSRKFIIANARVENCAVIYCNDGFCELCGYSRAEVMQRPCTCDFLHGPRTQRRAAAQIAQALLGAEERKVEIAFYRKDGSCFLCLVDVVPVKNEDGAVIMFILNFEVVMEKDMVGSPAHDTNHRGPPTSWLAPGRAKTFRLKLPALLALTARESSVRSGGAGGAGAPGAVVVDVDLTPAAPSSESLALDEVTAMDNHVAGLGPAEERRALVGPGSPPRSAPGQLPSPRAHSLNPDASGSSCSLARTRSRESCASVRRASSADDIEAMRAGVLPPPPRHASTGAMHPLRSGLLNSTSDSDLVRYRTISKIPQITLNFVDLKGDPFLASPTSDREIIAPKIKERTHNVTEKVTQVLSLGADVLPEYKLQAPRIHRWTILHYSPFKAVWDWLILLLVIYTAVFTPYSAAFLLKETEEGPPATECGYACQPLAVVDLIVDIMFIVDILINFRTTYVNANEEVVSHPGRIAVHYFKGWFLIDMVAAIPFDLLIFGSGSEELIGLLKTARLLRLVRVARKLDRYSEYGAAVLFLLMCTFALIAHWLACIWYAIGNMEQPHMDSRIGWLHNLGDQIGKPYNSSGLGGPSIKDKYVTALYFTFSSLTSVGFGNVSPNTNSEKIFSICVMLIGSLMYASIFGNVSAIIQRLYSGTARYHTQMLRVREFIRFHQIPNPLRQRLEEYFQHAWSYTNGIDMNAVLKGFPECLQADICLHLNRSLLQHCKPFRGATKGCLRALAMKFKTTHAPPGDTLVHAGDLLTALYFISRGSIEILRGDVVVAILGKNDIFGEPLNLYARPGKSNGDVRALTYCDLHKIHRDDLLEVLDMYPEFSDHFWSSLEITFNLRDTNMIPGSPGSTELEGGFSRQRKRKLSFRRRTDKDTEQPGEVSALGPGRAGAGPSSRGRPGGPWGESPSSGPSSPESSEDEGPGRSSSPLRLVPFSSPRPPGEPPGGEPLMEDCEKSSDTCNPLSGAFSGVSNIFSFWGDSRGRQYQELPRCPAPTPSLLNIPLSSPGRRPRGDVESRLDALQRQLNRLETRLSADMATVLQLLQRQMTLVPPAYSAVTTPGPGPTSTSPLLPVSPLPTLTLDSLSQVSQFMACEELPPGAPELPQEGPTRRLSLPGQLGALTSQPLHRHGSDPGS

On to `NC(=O)c1ccc(C(=O)N2CCC(N(C3CC3)S(=O)(=O)c3cccc(C(F)(F)F)c3)CC2)cc1`, for which, on Cav1.2 [1], the inhibition at 1 µM was 0%. Further, the inhibition in series [2] came to 12%. For the same compound, the inhibition at 3 µM on Cav1.2 [3] worked out at 0%.

Regarding `CS(=O)(=O)c1cccc(C(=O)N2CCC(N(C3CC3)S(=O)(=O)c3cccc(C(F)(F)F)c3)CC2)c1`, the inhibition in series [2] is 15%.

For `CS(=O)(=O)c1ccc(F)cc1C(=O)N1CCC(N(C2CC2)S(=O)(=O)c2cc(C(F)(F)F)ccc2F)CC1`, in series [4], the IC50 came out at 2500 nM.

Regarding `COC(=O)c1cccc(C(=O)N2CCC(N(C3CC3)S(=O)(=O)c3cccc(C(F)(F)F)c3)CC2)c1`, the IC50 in series [4] amounted to 380 nM. In addition, the inhibition at 1 µM on hERG [5] came to 2.4%. The compound further gave an inhibition at 10 µM on hERG [6] of 66%.

As to `NCC1(CC(=O)O)CCCCC1` [GABAPENTIN], the Activity with Mus musculus [7] is given as 48%; in the series on Mus musculus [8], 71%.

In the case of `CCCN(C1CCN(Cc2c(OC)cccc2OC)CC1)S(=O)(=O)c1cccc(C(F)(F)F)c1`, the values for the half-inhibitory concentration (IC50) in series [4], in series [10] and in series [12] were 120 nM, 4800 nM and 3200 nM, respectively. The compound also came in with an inhibition at 1 µM at hERG [5] of 91%. In addition, the AUC/dose in the series with Rattus norvegicus [9] stood at 0.007 µM·kg·h/mg. The compound also registered a clearance in series [11] of 169 mL/min/kg. The compound further registered a bioavailability in series [13] of 4%.

Consider `CS(=O)(=O)c1ccc(F)cc1C(=O)N1CCC(N(C2CC2)S(=O)(=O)c2ccc(OC(F)(F)F)cc2)CC1`, for which, in series [2], the inhibition is 0%.

On to `CN(C)c1cccc(C(=O)N2CCC(N(C3CC3)S(=O)(=O)c3cccc(C(F)(F)F)c3)CC2)c1`, for which the IC50 in [4] was 240 nM. The inhibition at 1 µM at Cav1.2 [1] is 40%; on hERG [5] it was 0%. At hERG [6], this compound displayed an inhibition at 10 µM of 51%. Also, on Cav1.2 [3], the inhibition at 3 µM worked out at 63%.

For `NC(=O)c1cccc(C(=O)N2CCC(N(C3CC3)S(=O)(=O)c3cccc(C(F)(F)F)c3)CC2)c1`, the inhibition in [2] stood at 0%.

As to `NS(=O)(=O)c1cccc(C(F)(F)F)c1`, the Activity in the series on Rattus norvegicus [14] is given as 44%; in the series with Rattus norvegicus [15], 53%; with Rattus norvegicus [17], 27%; in the series on Rattus norvegicus [18], 36%. Also, the concentration at 3.5 h in [16] was determined as 35.6 µM.

For `CC(C)C[C@H](CN)CC(=O)O` [PREGABALIN], the Activity with Rattus norvegicus [19] is 58%.

With `C[C@@H](O)[C@@H]1NC(=O)[C@H](Cc2ccc(O)cc2)NC(=O)[C@@H]2C[C@@H](O)CN2C(=O)[C@H](CC(N)=O)NC(=O)[C@@H]2CSSC[C@@H]3NC(=O)[C@H](CO)NC(=O)[C@H](CO)NC(=O)CNC(=O)[C@@H]4C[C@@H](O)CN4C(=O)[C@H](CO)NC(=O)[C@H](CCCCN)NC(=O)[C@@H](N)CSSC[C@H](NC(=O)[C@H](CSSC[C@@H](C(=O)N[C@@H](Cc4ccc(O)cc4)C(N)=O)NC(=O)[C@H](CCCN=C(N)N)NC(=O)[C@H](CCCCN)NC1=O)NC(=O)[C@H](CC(N)=O)NC(=O)[C@H](Cc1ccc(O)cc1)NC(=O)[C@H](CO)NC(=O)[C@H]([C@@H](C)O)NC(=O)[C@@H]1C[C@@H](O)CN1C(=O)[C@H](CO)NC3=O)C(=O)N[C@@H](CCCN=C(N)N)C(=O)N[C@@H](CO)C(=O)N2`, the IC50 in series [4] stood at 40 nM; in series [10], 20 nM.

As for `O=C(c1ccccc1)N1CCC(N(C2CC2)S(=O)(=O)c2cccc(C(F)(F)F)c2)CC1`, the inhibition in series [2] was 42%.
